Assay outcomes as filed in PubChem BioAssay.
This is a sample that favours compounds with a hit; in the whole collection about 3% have one here.
NPY Y2 blocker: antagonists of human neuropeptide Y receptor Y2; 140,000 compounds, 0.99% hits; inhibition, % at 2.7 µM; P49146; NPY-Y2 expressing cells, antagonist mode; AID 793; in the data active = inhibition above about 17%;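 note: 0% = vehicle with agonist challenge and 100% = reference antagonist with challenge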
NPY Y1 blocker: NPY-Y1 (human) receptor antagonism; HEK293-CNG Y1 cells, membrane potential fluorescence; NPY at EC95, then isoproterenol; inhibition, % at 3.6 µM; 200,000 compounds, 1% hits; AID 1040;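 active = inhibition above the campaign mean inhibition of all tested compounds plus 3 SD, cut at about 20% in these data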;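 note: 0% = DMSO wells given NPY plus isoproterenol and 100% = isoproterenol alone without NPY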
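Benchmarks – high control isoproterenol alone, low control NPY with isoproterenol · Material – HEK293 Y1/CNG channel cell line · Times – dye 3 h, compound 60 min room temperature, stimulation 45 min · Probe or stimulus – NPY (25 nM), isoproterenol (1 µM), Ro 20-1724 (25 µM) · Evaluation – % inhibition of NPY effect · Signal – fluorescence, membrane potential probe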
Hsp70 activator: Hsp70 transcriptional activation, primary screen; AID 1203; activation, % at 10 µM; HeLa Hsp70 promoter luciferase reporter, luminescence; scaled: vehicle 0, proteasome-inhibitor control 100%; 200,000 compounds, 0.04% hits;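 active = activation above the mean across all tested compounds plus 3 SD, cutoff set per campaign, cut at about 5.5% in these data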;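 note: 100% = MG132 at 30 µM as the positive control and 0% = DMSO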
NPY-Y2 PAM-ag: potentiators or agonists of human neuropeptide Y receptor Y2; activation, % at 3.6 µM; cells expressing NPY-Y2, potentiator/agonist read-out; 220,000 compounds, 0.45% hits; P49146; in the data active = activation above about 27%;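 note: cells stimulated with NPY near EC25 plus isoproterenol at EC100; 0% = vehicle plus submaximal agonist and 100% = vehicle plus saturating agonist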
NPY-Y1 PAM-ag: human NPY-Y1 potentiation or agonism, primary screen; 220,000 compounds, 0.37% hits; P25929; NPY-Y1 expressing cells, potentiator/agonist activation; activation, % at 3.6 µM; AID 1304; in the data active = activation above about 33%, passing the limit was not always enough;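 note: cells stimulated with NPY at EC10 then isoproterenol at EC100; 0% = low agonist plus stimulus and 100% = saturating agonist plus stimulus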
Wee1 degr inh: inhibitors of human Wee1 degradation; HeLa Luc-Wee1K328M stability, luciferase luminescence; 100% = proteasome inhibitor MG132 effect; P30291; reporter increase, % at 5 µM; 220,000 compounds, 1.2% hits;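 active = activation above the mean of all tested compounds plus 3 SD, set per screening run, cut at about 8.8% in these data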;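 note: cells exposed to compound for 20 h before luminescence read; 0% = DMSO alone and 100% = MG132 at 30 µM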
Target sequence (P30291 whole entry K328M): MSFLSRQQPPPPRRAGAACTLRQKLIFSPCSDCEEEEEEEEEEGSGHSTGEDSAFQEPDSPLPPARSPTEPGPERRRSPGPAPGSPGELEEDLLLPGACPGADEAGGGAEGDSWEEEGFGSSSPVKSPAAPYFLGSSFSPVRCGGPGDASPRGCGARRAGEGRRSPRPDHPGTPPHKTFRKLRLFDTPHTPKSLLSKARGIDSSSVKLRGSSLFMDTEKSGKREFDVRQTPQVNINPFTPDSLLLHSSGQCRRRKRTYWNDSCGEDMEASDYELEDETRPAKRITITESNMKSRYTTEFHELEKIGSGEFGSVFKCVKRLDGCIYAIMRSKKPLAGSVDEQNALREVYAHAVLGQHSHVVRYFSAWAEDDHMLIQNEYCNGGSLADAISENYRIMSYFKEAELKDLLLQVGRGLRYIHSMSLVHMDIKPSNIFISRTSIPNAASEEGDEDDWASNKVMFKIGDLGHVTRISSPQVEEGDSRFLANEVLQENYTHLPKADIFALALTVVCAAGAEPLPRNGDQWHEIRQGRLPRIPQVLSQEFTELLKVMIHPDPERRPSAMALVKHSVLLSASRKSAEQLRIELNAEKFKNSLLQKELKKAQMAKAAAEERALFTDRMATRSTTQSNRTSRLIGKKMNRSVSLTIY
* = called active by the depositor; nt = no result shown; ! = not confirmed by another sample.

SMILES	NPY Y2 blocker	NPY Y1 blocker	Hsp70 activator	NPY-Y2 PAM-ag	NPY-Y1 PAM-ag	Wee1 degr inh
Cc1cc(C)n(-c2nnc3c4ccccc4n(C)c3n2)n1	nt	nt	nt	17	-2	8
Cc1ccc(-c2nnn(CC(=O)N(Cc3cccs3)C(C(=O)NC(C)(C)C)c3ccc(C)o3)n2)o1 (stereo not given)	40*	35*	0	-80	-112	-1
Cc1ccc(S(=O)(=O)Cn2nnnc2CN2CCOCC2)cc1	3	0	0	-9	-2	11*
CC(C)(C)Nc1nc(N2CCCC2)nc(N2CCCC2)n1	15	19	0	11	18	-3
N#CC1=C(SCC(=O)c2ccccc2)NC2=C(C(=O)CCC2)C1c1ccco1 (stereo not given)	3	3	0	12	-15	9.8*
Cc1ccc(C(=O)CSc2nnc(-c3snnc3C)n2C2CC2)cc1	nt	nt	nt	7	0	-1
COc1cc(NC(=O)c2n[nH]c(=O)c3ccccc23)cc(OC)c1	nt	nt	nt	-7	20	-1
C=CCc1ccccc1OCC(O)CNC (stereo not given)	0	-21	0	101*	110*	-2
Cc1noc(C)c1S(=O)(=O)N(CCc1ccccc1)Cc1ccccc1	20*	24*	0	-23	-17	0
O=C(Nc1nc2ccccc2[nH]1)C1CC1	nt	-2	1	-17	-4	8
CCN1c2ccccc2-c2nc3ccccc3n2C1c1cccnc1 (stereo not given)	0	-1	0	-5	-14	1
Cc1ccccc1Nc1c(-c2ccc(N3CCOCC3)cc2)nc2ncccn12	nt	-4	0	43*	56*	4
Cc1csc(NC(=O)Nc2ccc(Cl)cc2)n1	4	8	0	-5	-5	8.9*
O=C(O)c1ccc(NC(=S)NC2CCCCC2)cc1	0	5	0	22	-1	9.6*
Cc1c(C(=O)/C=C/N(C)C)nnn1-c1ccc(Cl)c(Cl)c1	nt	nt	nt	4	26	3
O=C(NNC(=O)C1CCC(C(=O)NNC(=O)c2cccs2)CC1)c1cccs1 (stereo not given)	nt	-1	0	12	18	-1
Cc1c(C(=O)/C=C/N(C)C)nnn1-c1ccc(F)c(Cl)c1	nt	nt	nt	-3	-5	10*
N#Cc1c(-c2ccccc2)c(-c2ccccc2)nn(CC(=O)NNC(=O)Nc2ccc(Cl)cc2)c1=O	nt	nt	nt	39*	51*	1
OCC1(CCCc2ccccc2)CCN(Cc2cc(F)ccc2F)CC1	nt	10	0	-15	4	-1
Cc1ccc(-c2nnn(CC(=O)N(CC3CCCO3)C(C(=O)NC3CCCC3)c3ccc(O)cc3)n2)o1 (stereo not given)	nt	-1	0	0	-5	10*
O=C(CCCn1cnc([N+](=O)[O-])n1)Nc1ccc(F)c(Cl)c1	nt	2	0	0	5	9.9*
CCOC(=O)CNC(=O)C1CCCc2c1[nH]c1ccc(Cl)cc21 (stereo not given)	nt	0	0	6	21	10*
Cc1ccc(NC(=O)CC2S/C(=N/N=C/c3c[nH]c4ccccc34)NC2=O)cc1 (stereo not given)	-7	5	0	12	-1	9.7*
COc1ccc2[nH]c3c(c2c1)CCn1c-3nc2ccccc2c1=O	2	-3	0	4	-4	13*
COC(/C=C/Nc1ccc(Br)cc1)=C(C#N)C#N	1	18	0	8	10	-1
SMILES	NPY Y2 blocker	NPY Y1 blocker	Hsp70 activator	NPY-Y2 PAM-ag	NPY-Y1 PAM-ag	Wee1 degr inh
C/C(N)=N\S(=O)(=O)c1ccc(Cl)cc1	2	3	0	-13	4	0
CC(O)CNCc1ccc(Cl)cc1Cl (stereo not given)	nt	1	0	-22	-4	8
CCCCNC(=O)CSc1nnc(NC(C)=O)s1	11	5	0	4	-2	-2
CCCCSc1ncc(C(=O)OCC)c(N)n1	3	2	0	14	-11	1
CC(c1ccccc1)N(NC(=O)C(O)(c1ccccc1)c1ccccc1)C(=O)c1ccccc1 (stereo not given)	31*	22*	0	3	3	-3
COc1ccc(NC(=O)Nc2sc(=S)n(C)c2C)cc1	nt	-2	0	3	7	12*
Cc1ccc(/C(O)=C2\C(=O)C(=O)N(CCc3c[nH]c4ccccc34)C2c2cccnc2)cc1 (stereo not given)	nt	-1	0	7	13	-3
CCOc1ccc(NC(=O)CSc2nc(-c3cccs3)cc(C(F)(F)F)n2)c([N+](=O)[O-])c1	2	-1	0	-6	-15	2
COc1ccc2nc(NC(=O)C3CCN(S(=O)(=O)c4cccc5nsnc45)CC3)sc2c1	-2	-8	0	29	47*	4
Cc1cccc(NC2=C/C(=N/S(=O)(=O)c3cccs3)c3ccccc3C2=O)c1	-9	-3	0	-13	-30	4
CC(C)Oc1ccc(CNC(=S)N/N=C/c2cccnc2)cc1	5	5	0	-15	-8	9.2*
C/C(=N\Nc1cccc(Cl)c1)c1ccncc1	nt	-12	0	40*	39*	-2
Cc1sc(NC(=O)CN(Cc2ccc(F)cc2)C(=O)C(C)C)c(C(N)=O)c1C	-1	0	0	-4	1	0
CN(C)c1ccc(NC(=O)c2ccc([N+](=O)[O-])cc2Cl)cc1	1	-1	0	2	4	1
O=C(Nc1ccc(Cl)cc1C(=O)Nc1ccc(Br)cn1)c1ccco1	31*	21*	0	-28	-91	-1
CCOC(=O)c1c(NC2OC(=O)c3c2ccc(OC)c3OC)sc(C(=O)OC(C)(C)C)c1C (stereo not given)	4	5	0	4	2	-2
Cc1ccccc1OCCNC(=O)c1ccc2ccccc2n1	7	8	0	-12	-36	9.6*
CCCC/C(O)=C1\C(=O)CC(C)(C)CC1=Nc1ccc(N)cc1	nt	-2	0	4	20	1
O=C(CCSc1ccccc1)Nc1nnc(-c2cccs2)o1	nt	14	0	-35	-29	9.5*
CC1CCc2nc(NC(=O)C3CC3)sc2C1 (stereo not given)	1	-2	0	12	-39	1
CCN(C(=O)CC(C)C)c1nnc(Cn2nnc3ccccc32)s1	nt	-5	0	-4	-5	-1
COc1ccc(Br)cc1CN1CCCCCCC1	21*	22*	0	-25	-31	3
C=CCNC(=O)COC(=O)c1ccc(Cl)c(S(N)(=O)=O)c1	nt	-1	0	1	5	2
COc1ccc(-n2cc(CNCCc3ncc(C)[nH]3)c(-c3ccccc3Cl)n2)cc1	nt	11	0	-22	-9	-1
CC(=O)Nc1ccc2c(c1)C(=O)c1ccccc1C2=O	1	-3	0	1	-1	-2
